The record followed here is ChEMBL document CHEMBL4184105, “Synthesis and biological evaluation of novel mono- and bivalent ASGP-R-targeted drug-conjugates” (Bioorg Med Chem Lett, 2018).

Series [1] deals with HepG2. The series is described as follows: Cytotoxicity against human HepG2 cells by MTS assay. It counts as functional.
The nature of series [2]: Stability of compound at pH 5 after 24 hrs by HPLC-MS analysis. The series is classed as physicochemical. Conditions: buffer, pH 5, 24 h.
Series [3] can be described thus: Stability of compound at pH 7.4 after 24 hrs by HPLC-MS analysis. The conditions noted are these: buffer, pH 7.4, 24 h. It counts as physicochemical.
Series [4] can be described thus: Binding affinity to rabbit asialoglycoprotein receptor by SPR assay. Set-up: species or system Oryctolagus cuniculus. (SPR reads the build-up and loss of mass on a sensor chip optically.)
The test system of series [5] is HepG2. Nature of the series: Induction of morphological changes in human HepG2 cells assessed as mitosis with more than 2 poles at 1 umol after 24 hrs by DAPI staining-based immunofluorescence assay. The series is classed as functional, cell-based. In short, it runs like this: (§1)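 HepG2 cells were fixed, permeabilized and immunostained with an anti-α-tubulin antibody, with nuclei counterstained by DAPI. Nuclear and cytoskeletal (microtubule, mitotic spindle) morphology was then examined by immunofluorescence microscopy alongside untreated cells.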

In series [6] the test system is HepG2. The series is described as follows: Induction of morphological changes in human HepG2 cells assessed as abnormal nuclei at 1 umol after 24 hrs by DAPI staining-based immunofluorescence assay. The series is classed as functional, cell-based. In short, it runs like this: as §1
Series [7] relates to HepG2. Nature of the series: Induction of morphological changes in human HepG2 cells assessed as altered microtubule structure at 1 umol after 24 hrs by DAPI staining-based immunofluorescence assay. The series is classed as functional, cell-based. In short, it runs like this:
as §1

pKd: −log10 of the molar value. Active and inactive are the calls of the source. The calls are words filed in the database; no cut-off is given here.

In series [1], `CC(=O)N[C@@H]1[C@@H](O)[C@@H](O)[C@@H](CO)O[C@H]1n1cc(CCCC(=O)O[C@@H](C(=O)O[C@H]2C[C@@]3(O)[C@@H](OC(=O)c4ccccc4)[C@@H]4[C@]5(OC(C)=O)CO[C@@H]5C[C@H](O)[C@@]4(C)C(=O)[C@H](OC(C)=O)C(=C2C)C3(C)C)[C@@H](NC(=O)c2ccccc2)c2ccccc2)nn1` yielded a CC50 of 92 nM. The Stability result in series [2] and in series [3] was “Stable” throughout. The negative logarithm of the Kd (pKd) in series [4] was 8.65.
Compound `CC(=O)N[C@H]1[C@H](OCCn2cc(CCCC(=O)O[C@@H](C(=O)O[C@H]3C[C@@]4(O)[C@@H](OC(=O)c5ccccc5)[C@@H]5[C@]6(OC(C)=O)CO[C@@H]6C[C@H](O)[C@@]5(C)C(=O)[C@H](OC(C)=O)C(=C3C)C4(C)C)[C@@H](NC(=O)c3ccccc3)c3ccccc3)nn2)O[C@H](CO)[C@H](O)[C@@H]1O` yielded a CC50 in series [1] of 820 nM. Besides, the Stability entry in series [2] and in series [3] was “Stable” in each case. In series [4], this compound showed a pKd of 6.60. Besides, the result in series [5], in series [6] and in series [7] was Active.
For `C=CCO[C@@H]1O[C@H](Cn2cc(CCCC(=O)O[C@H]3C[C@H]4OC[C@@]4(OC(C)=O)[C@H]4[C@H](OC(=O)c5ccccc5)[C@]5(O)C[C@H](OC(=O)[C@H](OC(=O)CCCc6cn(C[C@H]7O[C@@H](OCC=C)[C@H](NC(C)=O)[C@@H](O)[C@H]7O)nn6)[C@@H](NC(=O)c6ccccc6)c6ccccc6)C(C)=C([C@@H](OC(C)=O)C(=O)[C@]34C)C5(C)C)nn2)[C@H](O)[C@H](O)[C@H]1NC(C)=O`, the Stability result in series [2] and in series [3] was “Stable” each time. In series [4], this compound gave a pKd of 9.48.
With `C=CCO[C@@H]1O[C@H](Cn2cc(CCCC(=O)O[C@@H](C(=O)O[C@H]3C[C@@]4(O)[C@@H](OC(=O)c5ccccc5)[C@@H]5[C@]6(OC(C)=O)CO[C@@H]6C[C@H](O)[C@@]5(C)C(=O)[C@H](OC(C)=O)C(=C3C)C4(C)C)[C@@H](NC(=O)c3ccccc3)c3ccccc3)nn2)[C@H](O)[C@H](O)[C@H]1NC(C)=O`, in series [1], the CC50 is 3250 nM. Besides, the Stability entry in series [2] and in series [3] was “Stable” in each case. Further, the negative-log Kd (pKd) in series [4] is 9.79. Also, the result in series [5], in series [6] and in series [7] was Active.
`CC(=O)N[C@@H]1[C@@H](O)[C@@H](O)[C@@H](CO)O[C@H]1n1cc(CCCC(=O)O[C@H]2C[C@H]3OC[C@@]3(OC(C)=O)[C@H]3[C@H](OC(=O)c4ccccc4)[C@]4(O)C[C@H](OC(=O)[C@H](OC(=O)CCCc5cn([C@@H]6O[C@H](CO)[C@H](O)[C@H](O)[C@H]6NC(C)=O)nn5)[C@@H](NC(=O)c5ccccc5)c5ccccc5)C(C)=C([C@@H](OC(C)=O)C(=O)[C@]23C)C4(C)C)nn1` displayed a half-maximal cytotoxic concentration (CC50) in series [1] of 22900 nM. Further, the Stability result in series [2] and in series [3] was “Stable” throughout. The compound further gave a pKd in series [4] of 8.86. Further, the result in series [5], in series [6] and in series [7] was Active.
With `CC(=O)N[C@H]1[C@H](OCCn2cc(CCCC(=O)O[C@H]3C[C@H]4OC[C@@]4(OC(C)=O)[C@H]4[C@H](OC(=O)c5ccccc5)[C@]5(O)C[C@H](OC(=O)[C@H](OC(=O)CCCc6cn(CCO[C@@H]7O[C@H](CO)[C@H](O)[C@H](O)[C@H]7NC(C)=O)nn6)[C@@H](NC(=O)c6ccccc6)c6ccccc6)C(C)=C([C@@H](OC(C)=O)C(=O)[C@]34C)C5(C)C)nn2)O[C@H](CO)[C@H](O)[C@@H]1O`, the Stability entry in series [2] and in series [3] was “Stable” throughout. Besides, the outcome in series [5], in series [6] and in series [7] was Active.
In series [1], `CC(=O)N[C@H]1[C@H](OCCCCCCNC(=O)CCOCC(COCCC(=O)NCCCCCCO[C@@H]2O[C@H](CO)[C@H](O)[C@H](O)[C@H]2NC(C)=O)(COCCC(=O)NCCCCCCO[C@@H]2O[C@H](CO)[C@H](O)[C@H](O)[C@H]2NC(C)=O)NC(=O)CCCCCCCCCCn2cc(CCCC(=O)O[C@@H](C(=O)O[C@H]3C[C@@]4(O)[C@@H](OC(=O)c5ccccc5)[C@@H]5[C@]6(OC(C)=O)CO[C@@H]6C[C@H](O)[C@@]5(C)C(=O)[C@H](OC(C)=O)C(=C3C)C4(C)C)[C@@H](NC(=O)c3ccccc3)c3ccccc3)nn2)O[C@H](CO)[C@H](O)[C@@H]1O` came in with a CC50 of 110 nM. The Stability result in series [2] and in series [3] was “Stable” throughout. The compound further showed a negative-log Kd (pKd) in series [4] of 8.87.
On to `CC(=O)O[C@H]1C(=O)[C@@]2(C)[C@H]([C@H](OC(=O)c3ccccc3)[C@]3(O)C[C@H](OC(=O)[C@H](O)[C@@H](NC(=O)c4ccccc4)c4ccccc4)C(C)=C1C3(C)C)[C@]1(OC(C)=O)CO[C@@H]1C[C@@H]2O` [PACLITAXEL], for which, in series [1], the CC50 fell in the range of 120 to 210 nM. In addition, the Stability result in series [2] and in series [3] was “Stable” in each case. The outcome in series [5], in series [6] and in series [7] was Active.
Compound `CC(=O)N[C@H]1[C@H](OCCCCCCNC(=O)CCOCC(COCCC(=O)NCCCCCCO[C@@H]2O[C@H](CO)[C@H](O)[C@H](O)[C@H]2NC(C)=O)(COCCC(=O)NCCCCCCO[C@@H]2O[C@H](CO)[C@H](O)[C@H](O)[C@H]2NC(C)=O)NC(=O)CCCCCCCCCCN=[N+]=[N-])O[C@H](CO)[C@H](O)[C@@H]1O` had a negative-log Kd (pKd) in series [4] of 8.67.

In general, CC50 refers to the concentration at which the toxic effect on the cells reaches its halfway point. Low values mean greater toxicity to the cells, high ones lower toxicity to the cells. What is called pKd is the negative decadic logarithm of the Kd, by convention in mol/L. A higher pKd goes with a small Kd.
